Screens as filed in PubChem BioAssay.
PP1 counter: counter-screen for PP5 inhibitors: inhibitors of human PP1-alpha; purified PP1alpha, OMFP fluorescence; inhibition, % at 6.7 µM; 320,000 tested, 0.9% active; AID 2235;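 active means inhibition above the mean inhibition of all tested compounds plus 3 SD, computed separately for each screening campaign, cut at about 15% in these data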
PP5 inh: inhibitors of human protein phosphatase 5 (PP5); 320,000 tested, 0.18% active; purified PP5c, OMFP substrate fluorescence; inhibition, % at 6.7 µM;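 active means inhibition above the campaign's mean inhibition across all tested compounds plus 3 SD, cut at about 9.5% in these data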;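 further: 0% = DMSO only and 100% = 100 µM cantharidin control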
Target sequence (P53041 whole entry, looked up): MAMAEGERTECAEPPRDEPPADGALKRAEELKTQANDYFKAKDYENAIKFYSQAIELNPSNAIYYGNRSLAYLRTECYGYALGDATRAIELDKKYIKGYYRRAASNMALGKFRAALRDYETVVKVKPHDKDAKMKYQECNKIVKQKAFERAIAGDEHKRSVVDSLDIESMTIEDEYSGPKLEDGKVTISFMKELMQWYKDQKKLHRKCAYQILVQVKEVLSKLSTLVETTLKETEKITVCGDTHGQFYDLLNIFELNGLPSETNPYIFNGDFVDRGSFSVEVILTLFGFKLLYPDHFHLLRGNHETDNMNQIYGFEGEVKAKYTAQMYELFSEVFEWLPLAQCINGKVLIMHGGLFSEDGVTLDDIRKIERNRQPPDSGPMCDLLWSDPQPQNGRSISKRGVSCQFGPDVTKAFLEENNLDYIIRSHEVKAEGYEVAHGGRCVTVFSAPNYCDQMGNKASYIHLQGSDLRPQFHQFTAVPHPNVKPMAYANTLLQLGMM
HCV core dimer: blocks dimerization of HCV core protein; TR-FRET GST/Flag-core106 dimerization, 1536-well; 300,000 tested, 0.33% active; inhibition, % at 5 µM;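 active means inhibition above the mean of all tested compounds plus 3 SD, set per screening campaign, cut at about 45% in these data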
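Assay system: tagged HCV core106 pair (GST and Flag); medium: KF-containing HEPES buffer, pH 7.45, DTT, CHAPS, BSA; also added: Eu donor and XL665 acceptor anti-tag antibodies; dosing: 5 µM single dose; timing: compound-protein-antibody incubation 4 h at 22.5 °C; signal: TR-FRET 671 and 617 nm emission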
Myeloid diff 2: myeloid differentiation induction; ER-HoxA9 myeloid progenitors, lysozyme-GFP differentiation, flow cytometry; calls only at 10 µM; 360,000 tested, 1% active;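 active means normalized GFP-positive differentiation at or above the plate's own cutoff, the solvent-only control mean plus 3 SD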;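 further: cells exposed to compound for four days before flow analysis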
Fh CTSL1 inh: cathepsin L1 inhibition, PFM18AAP counter-screen; inhibition, % at 5.96 µM; 300,000 tested, 0.49% active; AID 1906; recombinant F. hepatica cathepsin L1, Z-Leu-Arg-MCA fluorescence;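 active means inhibition above the mean of all tested compounds plus 3 SD, set per screening campaign, cut at about 17% in these data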;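 further: 0% = plate median of test compound wells and 100% = 1 µM Z-Phe-Ala-diazomethylketone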
NadD block: NadD (S. aureus) enzyme inhibition; purified NadD enzyme, colorimetric absorbance read-out; inhibition, % at 20 µM; 360,000 tested, 0.78% active; in the data active means inhibition above about 26%
* marks the source's active call; other numbers are inactive results. Hits are enriched below; roughly 3.1% of the tested compounds scored in any of these assays.

What do the screens show for `c1ccc2c(c1)ccc1ccccc12`?
Myeloid diff 2: inactive; NadD block: 0

Results for COc1ccc(C2=NN3C(C2)c2ccccc2OC32C(=O)N(C)c3ccccc32)cc1 (centres undefined) ?
PP1 counter: 6; PP5 inh: 3; HCV core dimer: 65*; Myeloid diff 2: inactive; Fh CTSL1 inh: 6; NadD block: 26

Results for CCN(CC)C(=O)CSc1nc2ncccc2[nH]1 ?
PP1 counter: -4; PP5 inh: 3; HCV core dimer: -1; Myeloid diff 2: inactive; Fh CTSL1 inh: 19*; NadD block: -4

How did O=C(CCCN1C(=O)C(c2ccccc2)Oc2cccnc21)Nc1ccccc1Cl (centres undefined) do in these assays?
PP1 counter: 0; PP5 inh: 3; HCV core dimer: -2; Fh CTSL1 inh: 2; NadD block: -1

How did c1ccc(-c2cn3nc(-c4ccccc4)c(-c4ccccc4)nc3n2)cc1 do in these assays?
PP1 counter: 4; PP5 inh: 0; HCV core dimer: 8; Myeloid diff 2: inactive; Fh CTSL1 inh: 3; NadD block: 4

What do the screens show for `CCCCN1C(=O)C(=O)N(CC(=O)c2cc(C)n(C3CC3)c2C)C1=O`?
PP1 counter: 7; PP5 inh: 3; Myeloid diff 2: inactive; NadD block: -2

Results for C=CCN1C(=O)c2ccc(C(=O)N(CC)CC(=O)Nc3cc(Cl)ccc3C)cc2C1=O ?
PP1 counter: -5; PP5 inh: 0; HCV core dimer: 0; Myeloid diff 2: inactive; Fh CTSL1 inh: 3; NadD block: -1

How did Cc1ccc(S(=O)(=O)Nc2ccccc2-c2nc3ccccc3[nH]c2=O)cc1 do in these assays?
PP1 counter: -6; PP5 inh: -2; Myeloid diff 2: inactive; NadD block: -2

What do the screens show for `CC[n+]1c(/C=C/C=C/N(C(C)=O)c2ccccc2)sc2ccccc21`?
PP1 counter: 10; PP5 inh: -1; HCV core dimer: -2; Myeloid diff 2: active; Fh CTSL1 inh: 5; NadD block: 1

What do the screens show for `CN(c1ccc(C(=O)Nc2ccc3c(c2)OCO3)cc1)S(C)(=O)=O`?
PP1 counter: -3; PP5 inh: 0; HCV core dimer: -2; Myeloid diff 2: inactive; Fh CTSL1 inh: 17*; NadD block: 1

Results for CCCCCCSc1ccc(-c2nc3ccc(Cl)cn3c2NC2CCCCC2)cc1 ?
Myeloid diff 2: active; NadD block: 6

Results for O=C(COc1ccccc1)Nc1nnc(-c2ccccc2)o1 ?
PP1 counter: 15*; PP5 inh: 1; HCV core dimer: -16; Myeloid diff 2: inactive; Fh CTSL1 inh: 4; NadD block: 4

Results for O=C(Nc1ccc2oc(-c3ccncc3)nc2c1)c1ccc([N+](=O)[O-])o1 ?
PP1 counter: 2; PP5 inh: -1; HCV core dimer: 8; Myeloid diff 2: inconclusive; Fh CTSL1 inh: 23*; NadD block: 0

How did NNC(=O)c1csc(-c2cccc(C(F)(F)F)c2)n1 do in these assays?
PP1 counter: -4; PP5 inh: 1; HCV core dimer: 0; Myeloid diff 2: active; Fh CTSL1 inh: 1; NadD block: 1

How did CC1(C(=O)NS(=O)(=O)c2ccccc2C(F)(F)F)CCN1C(=O)CCc1ccccc1 (centres undefined) do in these assays?
Myeloid diff 2: inactive; NadD block: 0

How did N#Cc1c(-c2ccccc2)nc(SCc2cccc(Cl)c2)[nH]c1=O do in these assays?
PP1 counter: 17*; PP5 inh: 0; HCV core dimer: 16; Myeloid diff 2: inactive; Fh CTSL1 inh: 0; NadD block: 12

How did COc1ccc(CSc2nnc(C)n2N)cc1Br do in these assays?
PP1 counter: -4; PP5 inh: 1; HCV core dimer: -7; Myeloid diff 2: inactive; Fh CTSL1 inh: 0; NadD block: 2

How did Cc1nn(Cc2ccccc2)c2ncccc12 do in these assays?
PP1 counter: -6; PP5 inh: 4; HCV core dimer: -7; Myeloid diff 2: inactive; Fh CTSL1 inh: -2; NadD block: 3

Results for CC(C)(C)OC(=O)N1CCC(NC(=O)c2[nH]c(C(F)(F)F)nc2-c2ccccc2)CC1 ?
Myeloid diff 2: inactive; NadD block: 3

How did N/C(=N\OC(=O)Cc1ccccc1)c1ccncc1 do in these assays?
PP1 counter: -3; PP5 inh: 0; HCV core dimer: -5; Myeloid diff 2: inactive; Fh CTSL1 inh: -5; NadD block: -2

Results for COc1ccc(-c2cc3c(=O)n(CC(=O)Nc4cccc(Cl)c4)ncn3n2)cc1 ?
PP1 counter: 0; PP5 inh: 4; HCV core dimer: -5; Myeloid diff 2: inactive; Fh CTSL1 inh: -3; NadD block: 13

How did Cc1ccsc1C1CC(=O)Nc2ccccc2S1 (centres undefined) do in these assays?
PP1 counter: -1; PP5 inh: 3; HCV core dimer: 0; Myeloid diff 2: active; Fh CTSL1 inh: 3; NadD block: -6

How did CC(C)C[C@H](NC(=O)N1CCn2c1nc1ccccc12)C(=O)N[C@@H](Cc1ccccc1)C(=O)O do in these assays?
PP1 counter: -11; PP5 inh: 0; HCV core dimer: 3; Myeloid diff 2: inactive; Fh CTSL1 inh: 5; NadD block: 6

How did O=C(CSc1ccc(-c2ccco2)nn1)c1ccc(F)cc1 do in these assays?
PP1 counter: 3; PP5 inh: -1; HCV core dimer: 17; Myeloid diff 2: inactive; Fh CTSL1 inh: 1; NadD block: 7

What do the screens show for `COc1cccc(C2c3cc4c(cc3OC(N3CCOCC3)C2C)OCO4)c1O` (centres undefined)?
Myeloid diff 2: active; NadD block: -1

How did COc1cc(-c2cnc3c(NC=O)cc(-c4ccc(N5CCN(C)CC5)cc4)cn23)cc(OC)c1OC do in these assays?
Myeloid diff 2: inconclusive; NadD block: 1

What do the screens show for `O=C(Nc1cccc(-c2csc(Nc3ccc(Cl)cc3)n2)c1)c1cccc(C(F)(F)F)c1`?
PP1 counter: -1; PP5 inh: -1; HCV core dimer: 10; Myeloid diff 2: inactive; Fh CTSL1 inh: 1; NadD block: 10

What do the screens show for `CCOC(=O)Nc1ccc2c(c1)N(C(=O)CCN(CC)CC)c1ccccc1S2=O` (centres undefined)?
PP1 counter: 0; PP5 inh: 0; HCV core dimer: 2; Myeloid diff 2: inactive; Fh CTSL1 inh: 17*; NadD block: -1

How did Cc1nc(NCc2ccccn2)c2c3c(sc2n1)CCCC3 do in these assays?
PP1 counter: 4; PP5 inh: 2; HCV core dimer: 1; Myeloid diff 2: active; Fh CTSL1 inh: 1; NadD block: 6
